Measurements reported in ChEMBL document CHEMBL4834396, “Molecular Recognition and Imaging of Human Telomeric G-Quadruplex DNA in Live Cells: A Systematic Advancement of Thiazole Orange Scaffold To Enhance Binding Specificity and Inhibition of Gene Expression” (J Med Chem, 2021).
The source made the active and inactive calls. The calls are words filed in the database; no cut-off is given here.

Key:
Quadruplex DNA [1] = test: Binding affinity to c-myc promoter G-quadruplex DNA Pu27 (unknown origin) assessed as dissociation constant by isothermal titration calorimetric analysis; type: nucleic-acid assay
Summary of the method: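 ITC at 25 °C: DNA preannealed at 95 °C for 5 min, cooled and held at 4 °C overnight, in 25 mM KH2PO4, 60 mM KCl, pH 7.4, 0.5% DMSO. DNA 10 μM in cell, ligand 500 μM in syringe; 19 injections of 4 s, 150 s apart, 750 rpm stirring; blank heat subtracted before model fitting.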

[2] = test system: Quadruplex DNA [UNDEFINED MUTATION]; test: Effect on confirmation of telomeric Htg24 G-quadruplex DNA T12G mutant (unknown origin) assessed as hybrid topology at 5 uM at pH 7.4 by circular dichroism analysis; type: nucleic-acid assay; settings: Homo sapiens
Summary of the method: (§1)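 CD spectra recorded on G4-DNA and ligand, each at 5 μM, in 10 mM Tris-HCl, pH 7.4, with 60 mM KCl. Scan range 220–340 nm in a 1 mm quartz cuvette, 1 nm bandwidth and step, 0.5 s/point. Each spectrum is the average of three scans.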

Quadruplex DNA [3] = test: Binding affinity to telomeric Htg24 G-quadruplex DNA (unknown origin) assessed as fold increase in fluorescence signal at 5 uM under pH condition 7.4 by fluorescence method; type: nucleic-acid assay
Summary of the method: (§2)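 Ligand 5 μM with each nucleic acid at 15 μM in 10 mM Tris-HCl pH 7.4, 60 mM KCl; emission enhancement expressed as F/F0 against ligand without DNA.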

[4] = test system: Quadruplex DNA [UNDEFINED MUTATION]; test: Binding affinity to telomeric Htg24 G-quadruplex DNA G22T mutant (unknown origin) assessed as negative fluorescence signal at 5 uM under pH condition 7.4 by fluorescence titration analysis; type: nucleic-acid assay; settings: Homo sapiens
Summary of the method: (§3)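 Ligand held at 5 μM and mixed with each Htg24 point mutant in Tris-HCl buffer containing 60 mM KCl, pH 7.4. Fluorescence was read, and the signal change was computed as (F mutant − F wild type)/F wild type.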

[5] = test system: Quadruplex DNA [UNDEFINED MUTATION]; test: Binding affinity to telomeric Htg24 G-quadruplex DNA T6G mutant (unknown origin) assessed as negative fluorescence signal at 5 uM under pH condition 7.4 by fluorescence titration analysis; type: nucleic-acid assay; settings: Homo sapiens; summary of the method: as §3
PC-3 = test: Antiproliferative activity against human PC-3 cells assessed as reduction in cell viability […] by MTT assay; type: functional, cell-based
[6] = test system: Quadruplex DNA [UNDEFINED MUTATION]; test: Effect on confirmation of telomeric Htg24 G-quadruplex DNA G16T mutant (unknown origin) assessed as parallel topology at 5 uM at pH 7.4 by circular dichroism analysis; type: nucleic-acid assay; settings: Homo sapiens; summary of the method: as §1
[7] = test system: Quadruplex DNA [UNDEFINED MUTATION]; test: Effect on confirmation of telomeric Htg24 G-quadruplex DNA G22T mutant (unknown origin) assessed as hybrid topology at 5 uM at pH 7.4 by circular dichroism analysis; type: nucleic-acid assay; settings: Homo sapiens; summary of the method: as §1
[8] = test system: Quadruplex DNA [UNDEFINED MUTATION]; test: Effect on confirmation of telomeric Htg24 G-quadruplex DNA A8G mutant (unknown origin) assessed as hybrid topology at 5 uM at pH 7.4 by circular dichroism analysis; type: nucleic-acid assay; settings: Homo sapiens; summary of the method: as §1
[9] = test system: Quadruplex DNA [UNDEFINED MUTATION]; test: Binding affinity to telomeric Htg24 G-quadruplex DNA G3C mutant (unknown origin) assessed as negative fluorescence signal at 5 uM under pH condition 7.4 by fluorescence titration analysis; type: nucleic-acid assay; settings: Homo sapiens; summary of the method: as §3
[10] = test system: Quadruplex DNA [UNDEFINED MUTATION]; test: Binding affinity to telomeric Htg24 G-quadruplex DNA G15C mutant (unknown origin) assessed as fluorescence signal at 5 uM under pH condition 7.4 by fluorescence titration analysis; type: nucleic-acid assay; settings: Homo sapiens
[11] = test system: Quadruplex DNA [UNDEFINED MUTATION]; test: Effect on confirmation of telomeric Htg24 G-quadruplex DNA G22C mutant (unknown origin) assessed as hybrid topology at 5 uM at pH 7.4 by circular dichroism analysis; type: nucleic-acid assay; settings: Homo sapiens; summary of the method: as §1
[12] = test system: Quadruplex DNA [UNDEFINED MUTATION]; test: Binding affinity to telomeric Htg24 G-quadruplex DNA G17A mutant (unknown origin) assessed as negative fluorescence signal at 5 uM under pH condition 7.4 by fluorescence titration analysis; type: nucleic-acid assay; settings: Homo sapiens
Summary of the method: (§4)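 Ligand 5 μM mixed with wild-type or point-mutant Htg24 in Tris-HCl buffer with 60 mM KCl; signal change calculated as (F mutant − F wild type)/F wild type.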

Quadruplex DNA [13] = test: Stabilization of telomeric Htg24 G-quadruplex DNA (unknown origin) assessed as inhibition of DNA amplification at 20 uM by PCR analysis; type: nucleic-acid assay
Summary of the method: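 Taq polymerase stop assay: Htg24 or its non-G4 mutant template (5 μM) with 2 μM of each oligomer, […] and ligand at 0–20 μM. Cycling was 94 °C for 5 min, then 30 cycles of 94/56/72 °C at 30 s each. Products were resolved on 15% PAGE and stained with SYBR Gold.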

rRNA = test: Binding affinity to rRNA (unknown origin) assessed as equilibrium binding constant at 5 uM at 25 degreeC […]; type: nucleic-acid assay
Summary of the method: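 Fluorescence titration: ligand 5 μM in 10 mM Tris-HCl pH 7.4 with 60 mM KCl, nucleic acid added until saturation, 25 °C. Keq from nonlinear fit of F/F0 to an independent-site model.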

[14] = test system: Quadruplex DNA [UNDEFINED MUTATION]; test: Binding affinity to telomeric Htg24 G-quadruplex DNA G21A mutant (unknown origin) assessed as strong fluorescence signal at 5 uM under pH condition 7.4 by fluorescence titration analysis; type: nucleic-acid assay; settings: Homo sapiens; summary of the method: as §4
[15] = test system: Quadruplex DNA [UNDEFINED MUTATION]; test: Binding affinity to telomeric Htg24 G-quadruplex DNA G22C mutant (unknown origin) assessed as negative fluorescence signal at 5 uM under pH condition 7.4 by fluorescence titration analysis; type: nucleic-acid assay; settings: Homo sapiens; summary of the method: as §3
Quadruplex DNA [16] = test: Binding affinity to telomeric Htg24 G-quadruplex DNA (unknown origin) at 5 uM at pH 7.4 by UV-spectrophotometric titration analysis; type: nucleic-acid assay
Summary of the method: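 UV-vis titration of ligand (5 μM) with Htg24 (0–15 μM) in 10 mM Tris-HCl pH 7.4 containing 60 mM KCl, added until saturation.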

Quadruplex DNA [17] = test: Binding affinity to G4 quadruplex DNA in human U87 cells assessed as decrease in fluorescence intensity at 5 uM in presence of 5 to 20 uM BRACO19 by DAPI staining based confocal laser microscopic analysis; type: cell-based
Summary of the method: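 Live U87 cells stained with ligand (5 μM) plus DAPI, with BRACO19 added at 0, 5, 10, 15 or 20 μM. Confocal imaging with excitation at 488 or 571 nm for the ligand and 402 nm for DAPI; nuclear spot fluorescence intensity scored.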

Quadruplex DNA [18] = test: Binding affinity to telomeric Htg22 G-quadruplex DNA (unknown origin) assessed as fold increase in fluorescence signal at 5 uM under pH condition 7.4 by fluorescence method; type: nucleic-acid assay; summary of the method: as §2
i-motif DNA = test: Binding affinity to promoter i-motif DNA (unknown origin) assessed as fluorescence signal at 5 uM under pH condition 7.4 by fluorescence method; type: nucleic-acid assay; summary of the method: as §2
[19] = test system: Quadruplex DNA [UNDEFINED MUTATION]; test: Effect on confirmation of telomeric Htg24 G-quadruplex DNA G22A mutant (unknown origin) assessed as hybrid topology at 5 uM at pH 7.4 by circular dichroism analysis; type: nucleic-acid assay; settings: Homo sapiens; summary of the method: as §1
[20] = test system: Quadruplex DNA [UNDEFINED MUTATION]; test: Binding affinity to telomeric Htg24 G-quadruplex DNA G23C mutant (unknown origin) assessed as fluorescence signal at 5 uM under pH condition 7.4 by fluorescence titration analysis; type: nucleic-acid assay; settings: Homo sapiens; summary of the method: as §3
Quadruplex DNA [21] = test: Binding affinity to telomeric Htg24 G-quadruplex DNA (unknown origin) assessed as stroke shift under at 480 to 483 nm at pH 7.4 by spectrophotometric method
U-87 MG = test: Antiproliferative activity against human U87 cells assessed as reduction in cell viability […] by MTT assay; type: functional, cell-based, U-87MG ATCC

Kd (Quadruplex DNA [1]): 3.27 µM
Activity [2]: Active
fold change (FC) (Quadruplex DNA [3]): 120
Activity [4]: Active
Activity [5]: Active
IC50 (PC-3): 12.8 µM
Activity [6]: Active
Activity [7]: Active
Activity [8]: Active
Activity [9]: Active
Activity [10]: inactive
Activity [11]: Active
Activity [12]: Active
Activity (Quadruplex DNA [13]): Active
Kb (rRNA): 620000 M⁻¹
Activity [14]: Active
Activity [15]: Active
Activity (Quadruplex DNA [16]): Active
fold change (FC) (Quadruplex DNA [18]): 120
fold change (FC) (i-motif DNA): 1
Activity [19]: Active
Activity [20]: inactive
Activity (Quadruplex DNA [21]): 162 nm
IC50 (U-87 MG): 15.2 µM
Structure (SMILES): CN(C)c1ccc(/C=C/c2cc(/C=C3\Sc4ccccc4N3CCCN3CCOCC3)c3ccccc3[n+]2C)cc1.[I-]
Activity (Quadruplex DNA [17]): Active
